According to ChEMBL document CHEMBL2046356, “Synthesis and evaluation of a set of para-substituted 4-phenylpiperidines and 4-phenylpiperazines as monoamine oxidase (MAO) inhibitors” (J Med Chem, 2012):
pKi: −log10 of the molar value. The source made the active and inactive calls. The calls are words filed in the database; no cut-off is given here.

Tests used:
[1] = tested on: Rattus norvegicus; assay: Increase in 3-MT level in Sprague-Dawley rat striatum at 100 umol/kg, sc measured after 1 hr compound administration; assay type: functional
Procedure, shortened: (§1)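 Compounds were given to freely moving rats. Brain tissue was taken post-mortem, and striatal levels of each monoamine and its metabolites were quantified.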

[2] = target: T1, Amine oxidase [flavin-containing] A (Rattus norvegicus, UniProt P21396); assay: Displacement of [3H]-Ro 41-1049 from MAO-A receptor in rat cerebral cortex; assay type: tissue-based
T1 sequence (P21396 whole entry): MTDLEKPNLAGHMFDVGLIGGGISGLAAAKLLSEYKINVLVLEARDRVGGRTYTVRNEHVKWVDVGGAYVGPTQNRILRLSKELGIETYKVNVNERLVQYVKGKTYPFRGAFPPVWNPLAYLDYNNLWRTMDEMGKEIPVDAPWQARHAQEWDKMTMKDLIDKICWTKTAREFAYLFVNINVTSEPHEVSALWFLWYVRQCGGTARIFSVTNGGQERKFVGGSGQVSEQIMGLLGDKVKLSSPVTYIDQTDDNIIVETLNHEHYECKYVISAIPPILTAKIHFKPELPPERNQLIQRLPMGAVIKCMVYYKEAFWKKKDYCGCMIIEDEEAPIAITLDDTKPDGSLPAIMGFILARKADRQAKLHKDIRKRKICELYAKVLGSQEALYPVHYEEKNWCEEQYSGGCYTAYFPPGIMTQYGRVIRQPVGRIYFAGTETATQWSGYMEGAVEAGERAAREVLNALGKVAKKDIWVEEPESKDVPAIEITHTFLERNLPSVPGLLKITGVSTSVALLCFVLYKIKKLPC

[3] = tested on: Rattus norvegicus; assay: Decrease in homovanillic acid level in Sprague-Dawley rat brain at 50 umol/kg, sc measured by microdialysis; assay type: functional, organism-based
[4] = target: T2, Amine oxidase [flavin-containing] B (Rattus norvegicus, UniProt P19643); assay: Displacement of [3H]-Ro 16-6491 from MAO-B receptor in rat cerebral cortex; assay type: tissue-based
T2 sequence (P19643 whole entry): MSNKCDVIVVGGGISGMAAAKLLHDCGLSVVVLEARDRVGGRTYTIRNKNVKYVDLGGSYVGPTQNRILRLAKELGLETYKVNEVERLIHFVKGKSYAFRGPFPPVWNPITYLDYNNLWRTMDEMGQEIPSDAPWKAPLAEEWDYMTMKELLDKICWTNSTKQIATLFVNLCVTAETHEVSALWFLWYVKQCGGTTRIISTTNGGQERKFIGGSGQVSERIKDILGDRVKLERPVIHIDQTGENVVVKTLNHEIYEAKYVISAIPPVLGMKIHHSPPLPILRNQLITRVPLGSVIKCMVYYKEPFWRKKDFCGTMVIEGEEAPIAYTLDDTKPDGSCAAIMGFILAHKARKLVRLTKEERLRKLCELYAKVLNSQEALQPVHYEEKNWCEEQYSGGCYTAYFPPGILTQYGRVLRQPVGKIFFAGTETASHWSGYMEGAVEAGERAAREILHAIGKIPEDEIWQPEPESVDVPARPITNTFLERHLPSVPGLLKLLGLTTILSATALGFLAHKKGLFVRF

[5] = tested on: Rattus norvegicus; assay: Decrease in DOPAC level in Sprague-Dawley rat striatum at 100 umol/kg, sc measured after 1 hr compound administration; assay type: functional; design: scale not given: the % may be the effect or the level left; procedure, shortened: as §1
[6] = tested on: Rattus norvegicus; assay: Decrease in DOPAC level in Sprague-Dawley rat brain at 50 umol/kg, sc measured by microdialysis; assay type: functional, organism-based
[7] = tested on: Rattus norvegicus; assay: Increase in 3-MT level in Sprague-Dawley rat brain at 50 umol/kg, sc measured by microdialysis; assay type: functional, organism-based
[8] = tested on: Rattus norvegicus; assay: Decrease in DOPAC level in Sprague-Dawley rat striatum at 53 umol/kg, sc measured after 1 hr compound administration; assay type: functional; design: scale not given: the % may be the effect or the level left; procedure, shortened: as §1
[9] = tested on: Rattus norvegicus; assay: Increase in 3-MT level in Sprague-Dawley rat striatum at 53 umol/kg, sc measured after 1 hr compound administration; assay type: functional; procedure, shortened: as §1
[10] = tested on: Rattus norvegicus; assay: Increase in 3-MT level in Sprague-Dawley rat striatum at 5.3 umol/kg, sc measured after 1 hr compound administration; assay type: functional; procedure, shortened: as §1
[11] = tested on: Rattus norvegicus; assay: Decrease in DOPAC level in Sprague-Dawley rat striatum at 5.3 umol/kg, sc measured after 1 hr compound administration; assay type: functional; design: scale not given: the % may be the effect or the level left; procedure, shortened: as §1
[12] = tested on: Rattus norvegicus; assay: Increase in 3-MT level in Sprague-Dawley rat striatum at 37 umol/kg, sc measured after 1 hr compound administration; assay type: functional
Procedure, shortened: (§2)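 Unrestrained rats were dosed, and post-mortem striatal brain tissue was then analysed. Each monoamine and its metabolites (DOPAC, 3-MT) were quantified in the tissue.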

[13] = tested on: Rattus norvegicus; assay: Decrease in DOPAC level in Sprague-Dawley rat striatum at 37 umol/kg, sc measured after 1 hr compound administration; assay type: functional; design: scale not given: the % may be the effect or the level left; procedure, shortened: as §2

SMILES	Activity [1] [%]	pKi [2]	pKi [4]	Activity [5] [%]	further results
CCCCOc1ccc(C2CCN(CCC)CC2)cc1	150	6.43	5.80	40	Activity [3]: Active; Activity [6]: Active; Activity [7]: Active
CCCN1CCC(c2ccc(OC)cc2)CC1	260	6.62	3.66	22	
CCCN1CCC(c2ccccc2)CC1	100	5.01		130	
CCCN1CCC(c2ccc(N3CCOCC3)cc2)CC1	160	5.92	4.89	38	
CCCN1CCC(c2ccc(C(F)(F)F)cc2)CC1	100	5.16	4.89	86	
CCCN1CCC(c2ccc(C#N)cc2)CC1	115	4.03	3.23	105	
CCCN1CCN(c2ccc(OC)cc2)CC1	135	5.85	3.23	71	
CCCN1CCN(c2ccc(OS(=O)(=O)C(F)(F)F)cc2)CC1	120	4.77	7.48	121	
C#CCN(C)[C@H](C)Cc1ccccc1 [SELEGILINE]					Activity [8]: 37%; Activity [9]: 145%; Activity [10]: 110%; Activity [11]: 83%
CCCN1CCN(c2ccccc2)CC1	100	4.33		180	
CCCN1CCC(c2ccc(S(C)(=O)=O)cc2)CC1	100	3.23	3.23	100	
CCCN1CCC(c2ccc(Cl)cc2)CC1	130	5.82	4.42	68	
O=C(NCCN1CCOCC1)c1ccc(Cl)cc1 [MOCLOBEMIDE]			< 4.00		Activity [12]: 400%; Activity [13]: 18%
